Experiment [1] has as its target human KCa1.1 channel (HSlo) (Homo sapiens, UniProt Q12791). Nature of the experiment: Whole-cell patch clamp inhibition of cloned human KCa1.1. It counts as cell-based. Conditions: read-out: inhibition of outward current. In short, it runs like this:
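Whole-cell clamp of HEK293 stably expressing N-terminal Flag-tagged human HSlo. Pipette: KCl/EGTA/Hepes-KOH pH 7.2, 0.5 μM free Ca2+. Bath: NaCl-based pH 7.4. Steps from −80 mV to +100 mV (+10 mV, 100 ms), 5 kHz filter, P/5 leak correction, paxilline-resistant current subtracted. Toxin (50 nM) gravity-perfused; −80→+50 mV pulses every 10 s tracked onset/washout. KI from one-site fit; Kd from kinetic ratio.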
(In patch-clamp work, channel activity is measured electrically.)

Experiment [2] in a line: Biological activity of deprotected IbTx-D19C. Conditions: after selective thiol deprotection using AgBF4; methionine sulfoxide (Met^29).
Experiment [3] deals with KCa1.1 (UniProt Q12791). Conditions: cited from earlier work.
Sequence of KCa1.1 (Q12791 whole entry): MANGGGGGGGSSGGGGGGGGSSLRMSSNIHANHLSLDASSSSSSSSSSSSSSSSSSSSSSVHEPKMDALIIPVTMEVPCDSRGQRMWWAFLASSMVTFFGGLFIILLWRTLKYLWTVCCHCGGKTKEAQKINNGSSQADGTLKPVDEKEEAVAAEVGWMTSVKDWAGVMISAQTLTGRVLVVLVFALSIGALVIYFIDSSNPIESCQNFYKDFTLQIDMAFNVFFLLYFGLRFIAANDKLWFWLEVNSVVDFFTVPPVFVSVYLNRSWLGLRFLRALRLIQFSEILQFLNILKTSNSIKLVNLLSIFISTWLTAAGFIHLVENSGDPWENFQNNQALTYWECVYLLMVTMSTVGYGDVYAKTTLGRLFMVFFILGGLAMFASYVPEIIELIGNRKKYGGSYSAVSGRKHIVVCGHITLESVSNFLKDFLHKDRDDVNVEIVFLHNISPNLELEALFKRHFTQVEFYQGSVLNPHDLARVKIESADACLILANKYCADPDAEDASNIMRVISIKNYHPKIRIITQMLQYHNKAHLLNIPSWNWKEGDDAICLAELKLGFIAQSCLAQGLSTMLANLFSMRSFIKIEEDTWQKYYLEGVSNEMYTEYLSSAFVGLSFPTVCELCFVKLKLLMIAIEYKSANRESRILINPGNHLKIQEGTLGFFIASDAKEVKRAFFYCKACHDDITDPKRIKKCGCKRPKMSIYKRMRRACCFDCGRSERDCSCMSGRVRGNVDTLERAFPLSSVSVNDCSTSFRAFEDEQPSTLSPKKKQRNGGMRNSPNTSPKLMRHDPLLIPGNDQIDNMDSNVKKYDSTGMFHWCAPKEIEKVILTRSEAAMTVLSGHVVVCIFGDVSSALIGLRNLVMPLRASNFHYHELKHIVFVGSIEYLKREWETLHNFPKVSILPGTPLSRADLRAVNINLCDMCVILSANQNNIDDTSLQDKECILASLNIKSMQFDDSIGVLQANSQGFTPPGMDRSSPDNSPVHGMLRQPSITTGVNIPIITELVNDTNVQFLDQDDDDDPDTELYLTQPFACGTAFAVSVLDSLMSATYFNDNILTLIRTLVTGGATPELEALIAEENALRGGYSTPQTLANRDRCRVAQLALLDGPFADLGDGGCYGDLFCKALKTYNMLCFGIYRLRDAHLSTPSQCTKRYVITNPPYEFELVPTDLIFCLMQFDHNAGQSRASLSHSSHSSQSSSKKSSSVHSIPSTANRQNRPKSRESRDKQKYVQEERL

Where no end group is shown, it is not given here. [ ]: non-standard residue; d: D form. Met(O) = CS(=O)CC[C@H](N)C(=O)O

Sequence of iberiotoxin (P24663 whole entry): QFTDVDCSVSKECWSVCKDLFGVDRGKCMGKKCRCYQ
Sequence of human KCa1.1 channel (HSlo) (Q12791 whole entry, the tested form may be a part): as the sequence (Q12791 whole entry) above

For the compound `CC(C)(O)[C@H]1O[C@H]2CC[C@@]3(C)[C@@](O)(CC[C@H]4Cc5c([nH]c6ccccc56)[C@@]43C)C2=CC1=O` [Paxilline], the inhibition at 1 µM in experiment [1] was greater than 95%.
“IbTx-D19C: biologically inactive form of IbTx-D19C from AgBF4 deprotection of IbTx-D19C-Acm (QFTDVDCSVSKECWSVCKCLFGVDRGKC[Met(O)]GKKCRCYQ; ends and bridges not checked; UniProt P24663 1-37, looked up, variant D19C)”: the biological activity entry in experiment [2] was “biologically inactive”.
Consider iberiotoxin (from UniProt P24663), for which, in experiment [3], the Kd was less than 1 nM.

The term inhibition denotes the change of the read-out against control, counted positive when it falls. Broadly, the Kd is the equilibrium constant for the complex coming apart.

(Values after article PMC2998342 (Peptides, 2009).)
